The source of these data is ChEMBL document CHEMBL1156192, “N-((1-benzyl-1H-1,2,3-triazol-4-yl)methyl)arylamide as a new scaffold that provides rapid access to antimicrotubule agents: synthesis and evaluation of antiproliferative activity against select cancer cell lines” (J Med Chem, 2010).

Broadly, the IC50 is the concentration that gives 50% inhibition. As usually defined, the MIC is the least concentration at which growth counts as inhibited. Low values mean inhibition by little substance, high ones a need for much substance.

≈ marks a conversion by molar mass, not a printed value. Calls of active or inactive are those of the source. No cut-off for these calls is given here.

Assay [1] has as its system HeLa. Put plainly: Cell cycle arrest in human HeLa cells assessed as accumulation at G2/M cells at 5 uM after 18 hrs by flow cytometry. Format: functional. The procedure, abridged:
(§1)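 HeLa in RPMI-1640 with 10% FBS, Pen-Strep; 8 x 10^5 cells in 4 mL dosed at 5 µM (0.05% DMSO final) for 18 h, triplicate. Harvested cells fixed in 70% ice-cold ethanol 1 h at -20 °C, RNase A treated 2 h, propidium iodide 50 µg/mL stained. DNA content by flow cytometry, 20,000 events, single cells gated on PI width vs area.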

The test system of assay [2] is MCF7. Description: Antiproliferative activity against human MCF7 cells after 72 hrs by crystal violet biomass reduction assay. Type of assay: functional, cell-based. The note with it: MCF7, 72 h. The procedure, abridged: (§2)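 Cells grown in α-MEM with 5% FBS at 37 °C, 5% CO2; 2,500 cells/well allowed 24 h before compound in DMSO, triplicates, ≥5 concentrations, 72 h exposure. Biomass read by crystal violet staining, Triton X-100 elution, OD 595 nm. IC50 from dose-response as 50% reduction in net cell mass versus vehicle, corrected with no-cell background.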

A further assay relates to U-937. Description: Antiproliferative activity against human U937 cells by sulforhodamine B assay. Format: functional, cell-based. The procedure, abridged:
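U-937 cells in RPMI-1640 with 10% FBS and 1% Pen-Strep; 4 x 10^4 cells/well, compound in DMSO, replicates of 5, 72 h at 37 °C, 5% CO2. Fixed with cold TCA overnight at 4 °C. Stained 30 min with 0.057% SRB in 1% acetic acid; bound dye released in 10 mM Tris base, A510 read. Vehicle and cell-free wells set 100%/0% biomass; IC50 from logistic fit.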
Background: In SRB staining, fixed cells bind dye roughly in proportion to their protein.

Assay [3] has as its system HeLa. Description: Cell cycle arrest in human HeLa cells assessed as accumulation at G1 phase at 5 uM after 18 hrs by flow cytometry. Type of assay: functional. The procedure, abridged:
as §1

Assay [4] concerns HeLa. Put plainly: Cell cycle arrest in human HeLa cells assessed as accumulation at G2 phase at 5 uM after 18 hrs by flow cytometry. Format: functional. An outline of the steps: as §1
Background: A flow cytometer gives signals particle by particle.

For assay [5], the system named is HeLa. Put plainly: Cell cycle arrest in human HeLa cells assessed as accumulation at S phase at 5 uM after 18 hrs by flow cytometry. Type of assay: functional. The procedure, abridged:
as §1

In assay [6] the test system is HeLa. Put plainly: Cell cycle arrest in human HeLa cells assessed as accumulation at G2/G1 phase at 5 uM after 18 hrs by flow cytometry. Format: functional. An outline of the steps:
as §1

The nature of assay [7]: Inhibition of tubulin polymerization at 10 uM. An outline of the steps: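 Tubulin added in PIPES pH 6.9 buffer with EGTA, MgCl2, 5% glycerol; compound at 10 µM final from DMSO. After 10 min on ice, GTP added, then polymerization followed by absorbance at 340 nm for 30 min at 37 °C. Paclitaxel and nocodazole at 10 µM final as controls.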
Assay [8] relates to Mycobacterium tuberculosis. Put plainly: Antimycobacterial activity against Mycobacterium tuberculosis H37Rv. Format: functional.
The test system of assay [9] is MCF7. Description: Antiproliferative activity against human MCF7 cells by crystal violet biomass reduction assay. Format: functional, cell-based. Particulars: TDE = time-dependent effect. The procedure, abridged:
as §2

The subject of assay [10] is HeLa. Put plainly: Change in cellular morphology of human HeLa cells assessed as DNA condensation at 5 uM after 18 hrs using propidium-iodide staining by confocal microscopy. Format: functional, cell-based. The procedure, abridged: (§3)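 HeLa attached 3 h on cover slips, then 18 h with DMSO vehicle or 5 µM compound (0.05% DMSO final). Brief microtubule stabilizing buffer (PIPES pH 6.8), 0.5% glutaraldehyde fixation 10 min, NaBH4 quench, blocking; FITC anti-α-tubulin (1:50) with RNase A 2.5 h, then propidium iodide 50 µg/mL 15 min. Imaged by confocal microscopy.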

The test system of assay [11] is HeLa. Put plainly: Change in cellular morphology of human HeLa cells assessed as microtubule disruption at 5 uM after 18 hrs using FITC-conjugated alpha-tubulin antibody by confocal microscopy. Type of assay: functional, cell-based. An outline of the steps:
as §3

The test system of assay [12] is HeLa. Description: Cell cycle arrest in human HeLa cells assessed as accumulation at M phase at 5 uM after 18 hrs by flow cytometry. Type of assay: functional, cell-based. An outline of the steps: as §1
In assay [13] the test system is HeLa. Put plainly: Change in cellular morphology of human HeLa cells assessed as interference in microtubule formation at 5 uM after 18 hrs by confocal microscopy. Format: functional, cell-based. The procedure, abridged:
as §3

For the compound `CC(=O)NCc1cn(Cc2cccc(Oc3ccccc3)c2)nn1`, the result in the assay with HeLa [1] was inactive. For the same compound, the results for the IC50 in the assay with MCF7 [2] and in the assay on U-937 were 6400 nM and 28000 nM, respectively. The Activity in the assay with HeLa [3] is recorded as 53.85%; in the assay on HeLa [4], 17.26%; in the assay with HeLa [5], 24.94%; in the assay on HeLa [6], 1.87%.

With `COC(=O)Nc1nc2cc(C(=O)c3cccs3)ccc2[nH]1`, in assay [7], the inhibition entry was “Active”.

`CC(=O)O[C@H]1C(=O)[C@@]2(C)[C@H]([C@H](OC(=O)c3ccccc3)[C@]3(O)C[C@H](OC(=O)[C@H](O)[C@@H](NC(=O)c4ccccc4)c4ccccc4)C(C)=C1C3(C)C)[C@]1(OC(C)=O)CO[C@@H]1C[C@@H]2O`: the inhibition entry in [7] is “inactive”.

Regarding `COc1cc2c(cc1O)CC[C@@H]1[C@@H]2CC[C@]2(C)[C@@H](O)CC[C@@H]12` [2-METHOXYESTRADIOL], the IC50 in the assay on MCF7 [2] was found to be 842 nM; in the assay on U-937 it was 2910 nM.

As for `COc1ccc(C2=NC(C(=O)Nc3ccccc3O)CO2)cc1` (configuration not stated), in assay [8], it took 13 µM (≈ 4.06 µg/mL) to inhibit growth (MIC). Further, the 50% inhibitory concentration (IC50) in the assay on MCF7 [2] was > 20000 nM.

Consider `O=C(OCc1ccccc1)[C@H]1COC(c2ccccc2OCc2ccccc2)=N1`, for which it took 4.2 µM (≈ 1.63 µg/mL) to inhibit growth in assay [8] (MIC). The IC50 in the assay on MCF7 [2] was > 20000 nM.

As for `O=C(NCc1cn(Cc2cccc(Oc3ccccc3)c2)nn1)c1ccccn1`, the inhibition entry in [7] is “Active”. The Activity is >90% in the assay on HeLa [1]; “tde” with MCF7 [9]; 0.86% in the assay with HeLa [3]; 90.72% in the assay on HeLa [4]; 7.59% with HeLa [5]; 2% in the assay on HeLa [6]. Moreover, the IC50 with MCF7 [2] stood at 46 nM; with U-937 it was 580 nM. The result in the assay on HeLa [10], in the assay with HeLa [11], in the assay with HeLa [12] and in the assay with HeLa [13] was Active.

With `O=C(NCc1cn(Cc2cccc(Oc3ccccc3)c2)nn1)c1ccccc1`, in the assay on MCF7 [2], inhibition was half-maximal at 245 nM (IC50).

The compound `CCCCCCCCCCCCCCCC(=O)N(O)CCCC[C@H](NC(=O)[C@H]1COC(c2ccccc2O)=N1)C(=O)O[C@@H](C)CC(=O)N[C@H]1CCCCN(O)C1=O` returned an MIC in [8] of 3.9 µM (≈ 3.13 µg/mL).

For `COc1cc2c(c(OC)c1OC)-c1ccc(OC)c(=O)cc1[C@@H](NC(C)=O)CC2` [COLCHICINE], the IC50 with MCF7 [2] amounted to 13.4 nM; in the assay with U-937, 8 nM.
